“And” between values parts separate entries of the source, which are not always exact repeats. Identical values can stand only once.
Test system: Fibroblast
Assay: Multiplex assay against human fibroblast
Assay type: toxicity, cell-based
Procedure, shortened: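 Imaging took place on a CQ1 microscope at 37°C and 5% CO2 once compound had been added to live cells stained at seeding with Hoechst33342, BioTracker Green Microtubule Cytoskeleton Dye, MitoTracker Red and Annexin V Alexa Fluor 680. CellPathfinder machine-learning gating classed cells as Hoechst high-intensity objects or normal cells, classed normal cells as having healthy, pyknosed or fragmented nuclei, and classed pyknosed cells as mitotic or apoptotic. Tubulin, mitochondrial-mass and membrane-permeability phenotypes are per cents of the healthy-nucleus cells.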

[1] = 12 h, 1 µM, compound concentration 1 uM
[2] = 12 h, 10 µM, compound concentration 10 uM
[3] = 24 h, 1 µM, compound concentration 1 uM
[4] = 24 h, 10 µM, compound concentration 10 uM
[5] = 48 h, 1 µM, compound concentration 1 uM
[6] = 48 h, 10 µM, compound concentration 10 uM

With C[C@@H]1CC(=O)Nc2cccc(-c3ccc4c(c3)c(-c3cnn(C)c3)nn4C)c2N1 the “Population Apoptotic (%)” value [1] was 38%, the “Population Fragmented Nuclei (%)” value [1] was 20% and 26% and the “Population Healthy Nuclei (%)” value [1] was 63% and 47%. For the same compound, the “Population Hoechst High Intensity Objects (%)” value [1] was 1% and 5%, the “Population Membrane Permeable-Phenotype (%)” value [1] was 0% and 8% and the “Population Mitochondria Different-Phenotype (%)” value [1] was 4% and 12%. The “Population Mitotic Cells (%)” value [1] was 61%, the “Population Normal (%)” value [1] was 98% and 94% and the “Population Pyknosed Nuclei (%)” value [1] was 15% and 26%. The “Population Tubulin-Different-Phenotype (%)” value [1] was 31% and 51%, the “Total Cell Count” value [1] was 115 and 105 and the “Population Apoptotic (%)” value [2] was 40% and 30%. The “Population Fragmented Nuclei (%)” value [2] was 17% and 11%, the “Population Healthy Nuclei (%)” value [2] was 65% and 58% and the “Population Hoechst High Intensity Objects (%)” value [2] was 5% and 6%. The “Population Membrane Permeable-Phenotype (%)” value [2] was 1% and 7%, the “Population Mitotic Cells (%)” value [2] was 59% and 69% and the “Population Normal (%)” value [2] was 94% and 93%. The “Population Pyknosed Nuclei (%)” value [2] was 17% and 30%, the “Population Tubulin-Different-Phenotype (%)” value [2] was 63% and 68% and the “Total Cell Count” value [2] was 161 and 126. For the same compound, the “Population Apoptotic (%)” value [3] was 57% and 35%, the “Population Fragmented Nuclei (%)” value [3] was 16% and 29% and the “Population Healthy Nuclei (%)” value [3] was 67% and 50%. For the same compound, the “Population Hoechst High Intensity Objects (%)” value [3] was 2% and 7%, the “Population Membrane Permeable-Phenotype (%)” value [3] was 2% and 11% and the “Population Mitochondria Different-Phenotype (%)” value [3] was 5% and 9%. For the same compound, the “Population Mitotic Cells (%)” value [3] was 42% and 65%, the “Population Normal (%)” value [3] was 97% and 92% and the “Population Pyknosed Nuclei (%)” value [3] was 15% and 19%. The “Population Tubulin-Different-Phenotype (%)” value [3] was 33% and 60%, the “Total Cell Count” value [3] was 122 and 112 and the “Population Apoptotic (%)” value [4] was 75% and 42%. For the same compound, the “Population Fragmented Nuclei (%)” value [4] was 19% and 13%, the “Population Healthy Nuclei (%)” value [4] was 69% and 57% and the “Population Hoechst High Intensity Objects (%)” value [4] was 10% and 5%. For the same compound, the “Population Membrane Permeable-Phenotype (%)” value [4] was 0% and 1%, the “Population Mitotic Cells (%)” value [4] was 25% and 57% and the “Population Normal (%)” value [4] was 89% and 94%. The “Population Pyknosed Nuclei (%)” value [4] was 11% and 29%, the “Population Tubulin-Different-Phenotype (%)” value [4] was 66% and 76% and the “Total Cell Count” value [4] was 158 and 119. For the same compound, the “Population Apoptotic (%)” value [5] was 50% and 30%, the “Population Fragmented Nuclei (%)” value [5] was 25% and 36% and the “Population Healthy Nuclei (%)” value [5] was 60% and 50%. For the same compound, the “Population Hoechst High Intensity Objects (%)” value [5] was 5% and 2%, the “Population Mitochondria Different-Phenotype (%)” value [5] was 6% and 8% and the “Population Mitotic Cells (%)” value [5] was 50% and 69%. The “Population Normal (%)” value [5] was 94% and 97%, the “Population Pyknosed Nuclei (%)” value [5] was 14% and 13% and the “Population Tubulin-Different-Phenotype (%)” value [5] was 21% and 60%. The “Total Cell Count” value [5] was 114 and 102, the “Population Apoptotic (%)” value [6] was 92% and 60% and the “Population Fragmented Nuclei (%)” value [6] was 17%. The “Population Healthy Nuclei (%)” value [6] was 73% and 62%, the “Population Hoechst High Intensity Objects (%)” value [6] was 3% and 4% and the “Population Membrane Permeable-Phenotype (%)” value [6] was 0% and 6%. For the same compound, the “Population Normal (%)” value [6] was 96% and 95%, the “Population Pyknosed Nuclei (%)” value [6] was 8% and 19% and the “Population Tubulin-Different-Phenotype (%)” value [6] was 68% and 69%. The “Total Cell Count” value [6] was 162 and 122.
COc1cc(C(=O)N2CC[C@@H](O)[C@@H](N)C2)cc2nc(-c3cc4ccccc4n3CC3CC3)n(C)c12.Cl was tested, and the “Population Apoptotic (%)” value [1] was 21% and 48%, the “Population Fragmented Nuclei (%)” value [1] was 25% and 24% and the “Population Healthy Nuclei (%)” value [1] was 62% and 44%. For the same compound, the “Population Hoechst High Intensity Objects (%)” value [1] was 2% and 3%, the “Population Membrane Permeable-Phenotype (%)” value [1] was 0% and 10% and the “Population Mitochondria Different-Phenotype (%)” value [1] was 4% and 14%. For the same compound, the “Population Mitotic Cells (%)” value [1] was 78% and 51%, the “Population Normal (%)” value [1] was 97% and 96% and the “Population Pyknosed Nuclei (%)” value [1] was 12% and 31%. The “Population Tubulin-Different-Phenotype (%)” value [1] was 55% and 69%, the “Total Cell Count” value [1] was 160 and 130 and the “Population Apoptotic (%)” value [2] was 60% and 48%. The “Population Fragmented Nuclei (%)” value [2] was 22% and 30%, the “Population Healthy Nuclei (%)” value [2] was 57% and 44% and the “Population Hoechst High Intensity Objects (%)” value [2] was 6% and 10%. For the same compound, the “Population Membrane Permeable-Phenotype (%)” value [2] was 0% and 2%, the “Population Mitochondria Different-Phenotype (%)” value [2] was 34% and 25% and the “Population Mitotic Cells (%)” value [2] was 40% and 51%. The “Population Normal (%)” value [2] was 93% and 89%, the “Population Pyknosed Nuclei (%)” value [2] was 19% and 25% and the “Population Tubulin-Different-Phenotype (%)” value [2] was 97% and 92%. The “Total Cell Count” value [2] was 271 and 179, the “Population Apoptotic (%)” value [3] was 55% and 60% and the “Population Fragmented Nuclei (%)” value [3] was 24% and 31%. The “Population Healthy Nuclei (%)” value [3] was 62% and 36%, the “Population Hoechst High Intensity Objects (%)” value [3] was 3% and 4% and the “Population Membrane Permeable-Phenotype (%)” value [3] was 0% and 4%. The “Population Mitotic Cells (%)” value [3] was 45% and 39%, the “Population Normal (%)” value [3] was 96% and 95% and the “Population Pyknosed Nuclei (%)” value [3] was 13% and 31%. The “Population Tubulin-Different-Phenotype (%)” value [3] was 51% and 79%, the “Total Cell Count” value [3] was 158 and 125 and the “Population Apoptotic (%)” value [4] was 73% and 62%. The “Population Fragmented Nuclei (%)” value [4] was 15% and 27%, the “Population Healthy Nuclei (%)” value [4] was 68% and 54% and the “Population Hoechst High Intensity Objects (%)” value [4] was 7% and 5%. The “Population Membrane Permeable-Phenotype (%)” value [4] was 0% and 3%, the “Population Mitochondria Different-Phenotype (%)” value [4] was 55% and 41% and the “Population Mitotic Cells (%)” value [4] was 26% and 37%. The “Population Normal (%)” value [4] was 92% and 94%, the “Population Pyknosed Nuclei (%)” value [4] was 16% and 17% and the “Population Tubulin-Different-Phenotype (%)” value [4] was 94% and 92%. The “Total Cell Count” value [4] was 274 and 174, the “Population Apoptotic (%)” value [5] was 80% and 64% and the “Population Fragmented Nuclei (%)” value [5] was 22% and 38%. The “Population Healthy Nuclei (%)” value [5] was 67% and 41%, the “Population Hoechst High Intensity Objects (%)” value [5] was 6% and 1% and the “Population Membrane Permeable-Phenotype (%)” value [5] was 0% and 3%. For the same compound, the “Population Mitochondria Different-Phenotype (%)” value [5] was 8% and 16%, the “Population Mitotic Cells (%)” value [5] was 20% and 35% and the “Population Normal (%)” value [5] was 93% and 98%. For the same compound, the “Population Pyknosed Nuclei (%)” value [5] was 10% and 20%, the “Population Tubulin-Different-Phenotype (%)” value [5] was 44% and 80% and the “Total Cell Count” value [5] was 161 and 153. The “Population Apoptotic (%)” value [6] was 86%, the “Population Fragmented Nuclei (%)” value [6] was 20% and 32% and the “Population Healthy Nuclei (%)” value [6] was 64% and 55%. For the same compound, the “Population Hoechst High Intensity Objects (%)” value [6] was 8% and 4%, the “Population Membrane Permeable-Phenotype (%)” value [6] was 0% and the “Population Mitochondria Different-Phenotype (%)” value [6] was 62% and 36%. The “Population Mitotic Cells (%)” value [6] was 13%, the “Population Normal (%)” value [6] was 91% and 95% and the “Population Pyknosed Nuclei (%)” value [6] was 15% and 11%. The “Population Tubulin-Different-Phenotype (%)” value [6] was 94% and the “Total Cell Count” value [6] was 256 and 193.
With CN(C)CCCc1cc(C(=O)Nc2ccc(-c3ccncc3)cc2)ccc1O.Cl.Cl the “Population Apoptotic (%)” value [1] was 31% and 44%, the “Population Fragmented Nuclei (%)” value [1] was 15% and 22% and the “Population Healthy Nuclei (%)” value [1] was 65% and 52%. The “Population Hoechst High Intensity Objects (%)” value [1] was 4% and 2%, the “Population Membrane Permeable-Phenotype (%)” value [1] was 0% and 4% and the “Population Mitochondria Different-Phenotype (%)” value [1] was 7% and 4%. The “Population Mitotic Cells (%)” value [1] was 68% and 55%, the “Population Normal (%)” value [1] was 95% and 97% and the “Population Pyknosed Nuclei (%)” value [1] was 18% and 24%. For the same compound, the “Population Tubulin-Different-Phenotype (%)” value [1] was 22% and 40%, the “Total Cell Count” value [1] was 122 and 120 and the “Population Apoptotic (%)” value [2] was 68% and 48%. The “Population Fragmented Nuclei (%)” value [2] was 33% and 31%, the “Population Healthy Nuclei (%)” value [2] was 58% and 51% and the “Population Hoechst High Intensity Objects (%)” value [2] was 7% and 4%. The “Population Membrane Permeable-Phenotype (%)” value [2] was 0% and 4%, the “Population Mitochondria Different-Phenotype (%)” value [2] was 15% and 6% and the “Population Mitotic Cells (%)” value [2] was 31% and 51%. The “Population Normal (%)” value [2] was 92% and 95%, the “Population Pyknosed Nuclei (%)” value [2] was 7% and 17% and the “Population Tubulin-Different-Phenotype (%)” value [2] was 43% and 45%. The “Total Cell Count” value [2] was 305 and 236, the “Population Apoptotic (%)” value [3] was 30% and 37% and the “Population Fragmented Nuclei (%)” value [3] was 16% and 22%. For the same compound, the “Population Healthy Nuclei (%)” value [3] was 66% and 50%, the “Population Hoechst High Intensity Objects (%)” value [3] was 1% and 4% and the “Population Membrane Permeable-Phenotype (%)” value [3] was 2% and 1%. The “Population Mitochondria Different-Phenotype (%)” value [3] was 3% and 7%, the “Population Mitotic Cells (%)” value [3] was 70% and 62% and the “Population Normal (%)” value [3] was 98% and 95%. The “Population Pyknosed Nuclei (%)” value [3] was 17% and 27%, the “Population Tubulin-Different-Phenotype (%)” value [3] was 25% and 45% and the “Total Cell Count” value [3] was 119 and 111. The “Population Apoptotic (%)” value [4] was 47% and 42%, the “Population Fragmented Nuclei (%)” value [4] was 30% and 31% and the “Population Healthy Nuclei (%)” value [4] was 63% and 53%. The “Population Hoechst High Intensity Objects (%)” value [4] was 6% and 4%, the “Population Membrane Permeable-Phenotype (%)” value [4] was 0% and 5% and the “Population Mitochondria Different-Phenotype (%)” value [4] was 11% and 5%. For the same compound, the “Population Mitotic Cells (%)” value [4] was 52% and 57%, the “Population Normal (%)” value [4] was 93% and 95% and the “Population Pyknosed Nuclei (%)” value [4] was 5% and 14%. The “Population Tubulin-Different-Phenotype (%)” value [4] was 40% and 42%, the “Total Cell Count” value [4] was 339 and 242 and the “Population Apoptotic (%)” value [5] was 62% and 50%. The “Population Fragmented Nuclei (%)” value [5] was 28% and 23%, the “Population Healthy Nuclei (%)” value [5] was 59% and 54% and the “Population Hoechst High Intensity Objects (%)” value [5] was 0% and 8%. For the same compound, the “Population Membrane Permeable-Phenotype (%)” value [5] was 0% and 1%, the “Population Mitochondria Different-Phenotype (%)” value [5] was 1% and 5% and the “Population Mitotic Cells (%)” value [5] was 37% and 50%. The “Population Normal (%)” value [5] was 99% and 91%, the “Population Pyknosed Nuclei (%)” value [5] was 12% and 21% and the “Population Tubulin-Different-Phenotype (%)” value [5] was 29% and 46%. The “Total Cell Count” value [5] was 126 and 111, the “Population Apoptotic (%)” value [6] was 56% and 51% and the “Population Fragmented Nuclei (%)” value [6] was 28% and 35%. The “Population Healthy Nuclei (%)” value [6] was 60% and 53%, the “Population Hoechst High Intensity Objects (%)” value [6] was 11% and 2% and the “Population Membrane Permeable-Phenotype (%)” value [6] was 0% and 3%. For the same compound, the “Population Mitochondria Different-Phenotype (%)” value [6] was 8% and 2%, the “Population Mitotic Cells (%)” value [6] was 43% and 48% and the “Population Normal (%)” value [6] was 88% and 97%. The “Population Pyknosed Nuclei (%)” value [6] was 11% and 10%, the “Population Tubulin-Different-Phenotype (%)” value [6] was 48% and 39% and the “Total Cell Count” value [6] was 321 and 261.
